This note sets out measurements from ChEMBL document CHEMBL3784993, “Synthesis and anticancer activity of some 5-fluoro-2'-deoxyuridine phosphoramidates” (Bioorg Med Chem, 2016).

The test system of assay [1] is HeLa. The experiment in a line: Cytotoxicity against human HeLa cells after 72 hrs in presence of human recombinant cytochrome P450 isoform mixture by SRB assay. The class given is functional, cell-based.
In assay [2] the test system is HeLa. The experiment in a line: Cytotoxicity against human HeLa cells after 72 hrs by SRB assay. The class given is functional, cell-based. The method, boiled down: (§1)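 SRB protein-stain assay. Cells were seeded at about 10,000 per well and grown 24 h to a partial monolayer. They were then exposed for 72 h at 37 °C (5% CO2, 90% RH) to six concentrations: 0.1, 0.2, 1, 2, 10 and 20 µM. Final DMSO was ≤0.1%. Cells were TCA-fixed and stained with 0.4% SRB, and OD was read at 490 nm. Survival was expressed versus untreated cells. Cytarabine served as internal standard, with three experiments.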
In general terms: Sulforhodamine B stains cellular protein and so reports cell mass.

A further assay relates to KB. Briefly: Cytotoxicity against human KB cells after 72 hrs by SRB assay. The class given is functional, cell-based. Summed up: as §1
The subject of assay [3] is MCF7. Briefly: Cytotoxicity against human MCF7cells after 72 hrs by SRB assay. The class given is functional, cell-based. The settings on record: MCF7, 72 h.
For assay [4], the system named is HepG2. Briefly: Cytotoxicity against human HepG2 cells after 72 hrs by SRB assay. The assay is classed as functional, cell-based. The settings on record: HepG2, 72 h.
A short description of assay [5]: Cytotoxicity against HDF cells after 72 hrs by SRB assay. The class given is cell-based. The settings on record: Homo sapiens.
The subject of assay [6] is MCF7. The experiment in a line: Selectivity index, ratio of IC50 for HDF cells to IC50 for human MCF7 cells. The assay is classed as functional. Summed up:
(§2)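 SI is calculated as the IC50 in normal human dermal fibroblasts (HDF) divided by the IC50 in the respective cancer line. Both values come from 72 h SRB assays. SD is from three independent experiments.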

The subject of assay [7] is HeLa. Briefly: Selectivity index, ratio of IC50 for HDF cells to IC50 for human HeLa cells. The assay is classed as functional. Summed up: as §2
Assay [8] can be described thus: Selectivity index, ratio of IC50 for HDF cells to IC50 for human KB cells. The class given is functional. The method, boiled down:
as §2

Assay [9] has as its system 143B. The experiment in a line: Selectivity index, ratio of IC50 for HDF cells to IC50 for human 143B cells. The class given is functional. Summed up: as §2
The test system of assay [10] is 143B. Briefly: Cytotoxicity against human 143B cells after 72 hrs by SRB assay. The assay is classed as functional, cell-based. The method, boiled down: as §1
Assay [11] deals with HepG2. The experiment in a line: Selectivity index, ratio of IC50 for HDF cells to IC50 for human HepG2 cells. The assay is classed as functional. Summed up:
as §2

Assay [12] deals with 143B. The experiment in a line: Cytotoxicity against human thymidine kinase deficient 143B cells after 72 hrs by SRB assay. The assay is classed as functional, cell-based. Summed up:
as §1

In assay [13] the test system is MCF7. The experiment in a line: Potency index, ratio of IC50 for 5-fluoro-2'-deoxyuridine to IC50 for test compound for cytotoxicity against human MCF7cells after 72 hrs by SRB assay. The class given is functional.

For `[N-]=[N+]=NCCCCNP(=O)(OC[C@H]1O[C@@H](n2cc(F)c(=O)[nH]c2=O)C[C@@H]1O)Oc1ccc(Cl)cc1` (some centres not stated), the IC50 in the assay with HeLa [1] was 20.6 µM; with HeLa [2], 72.1 µM; with KB, 71.3 µM; in the assay with MCF7 [3], 67.6 µM; with HepG2 [4], above 100 µM; in assay [5], above 100 µM.
As to `CCCNP(=O)(OC[C@H]1O[C@@H](n2cc(F)c(=O)[nH]c2=O)C[C@@H]1O)Oc1ccc(Cl)cc1` (some centres not stated), the IC50 in the assay with HeLa [1] came to 45.9 µM; with HeLa [2], 50.2 µM; with KB it was 50.4 µM; with MCF7 [3], 27.2 µM; in the assay on HepG2 [4] it was 41.9 µM; in assay [5] it was 61 µM.
On to `CCCNP(=O)(OC[C@H]1O[C@@H](n2cc(F)c(=O)[nH]c2=O)C[C@@H]1OC(=O)OC(C)(C)C)Oc1ccc(Cl)cc1` (some centres not stated), for which the IC50 in the assay on HeLa [1] is 45.2 µM; in the assay with HeLa [2], 49.3 µM; in the assay with KB, 27.2 µM; with MCF7 [3], 20.8 µM; with HepG2 [4] it was 26 µM; in assay [5], 61.1 µM.
With `CCCCNP(=O)(OC[C@H]1O[C@@H](n2cc(F)c(=O)[nH]c2=O)C[C@@H]1OC(=O)OC(C)(C)C)Oc1ccc(Cl)cc1` (some centres not stated), the half-maximal inhibitory concentration (IC50) in the assay with HeLa [1] came to 71.4 µM; in the assay with HeLa [2], 76 µM; in the assay with KB, 66.4 µM; with MCF7 [3], 80.1 µM; in the assay on HepG2 [4] it was 64.2 µM; in assay [5], 87 µM.
For `CCNP(=O)(OC[C@H]1O[C@@H](n2cc(F)c(=O)[nH]c2=O)C[C@@H]1OC(=O)OC(C)(C)C)Oc1ccc(Cl)cc1` (some centres not stated), the “Ratio IC50” value in the assay with MCF7 [6] was determined as 4.24; with HeLa [7], 2.26; in assay [8], 1.79; with 143B [9] it was 1.37; in the assay with HepG2 [11], 1.41; in the assay with MCF7 [13], 9. Moreover, the 50% inhibitory concentration (IC50) in the assay with HeLa [2] worked out at 2.66 µM; in the assay on KB, 3.37 µM; with MCF7 [3] it was 1.42 µM; in the assay with HepG2 [4] it was 4.26 µM; in the assay on 143B [10] it was 4.4 µM; in the assay on 143B [12] it was 9.11 µM. Moreover, the IC50 in [5] was 6.02 µM.

Usually IC50 stands for the concentration that inhibits the measured activity by half.
